Screens (PubChem BioAssay)
Diaphorase inh: inhibits diaphorase or chemically oxidizes, flagging diaphorase assay artifacts; 0.69% of 190,000 active; diaphorase resazurin-to-resorufin fluorescence, NADH, 16 min; bacterial (C. kluyveri) enzyme, not human; inhibition, % at 20 µM;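 active means primary screen inhibition at 20 µM above a set limit, cut at about 50% in these data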
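System: Diaphorase enzyme from Clostridium kluyveri | Amount: Enzyme working solution with 0.14 U/mL diaphorase | Benchmarks: No-NADH positive control and DMSO neutral control | Signal: Fluorescence of resorufin formed from resazurin, Ex 544/Em 590 nm | Schedule: 16-min room-temperature incubation before reading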
G6PDH counter: inhibits Leuconostoc G6PDH, flagging false hits in G6PDH-based assays; Purified L. mesenteroides G6PDH, diaphorase/resazurin coupled fluorescence, 45 min; inhibition, % at 5 µM; 0.12% of 200,000 active; AID 1020; in the data active means inhibition above about 50%
PfGluPho inh: PfG6PD (Plasmodium falciparum) enzyme inhibition; 0.78% of 350,000 active; inhibition, % at 20 µM; AID 504690; PfGluPho enzyme, NADPH resazurin-diaphorase fluorescence;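 active means inhibition reaching at least a set limit at 20 µM in the primary screen, cut at about 59% in these data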
HKDC1 inhibitor: blocks human hexokinase HKDC1 activity. inhibition, % at 20 µM. Q2TB90. 0.16% of 340,000 active. recombinant HKDC1, G6PDH/diaphorase resazurin coupled fluorescence;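 active means inhibition above about 35% when tested at 20 µM, limit read from the data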
Target sequence (Q2TB90 whole entry, looked up): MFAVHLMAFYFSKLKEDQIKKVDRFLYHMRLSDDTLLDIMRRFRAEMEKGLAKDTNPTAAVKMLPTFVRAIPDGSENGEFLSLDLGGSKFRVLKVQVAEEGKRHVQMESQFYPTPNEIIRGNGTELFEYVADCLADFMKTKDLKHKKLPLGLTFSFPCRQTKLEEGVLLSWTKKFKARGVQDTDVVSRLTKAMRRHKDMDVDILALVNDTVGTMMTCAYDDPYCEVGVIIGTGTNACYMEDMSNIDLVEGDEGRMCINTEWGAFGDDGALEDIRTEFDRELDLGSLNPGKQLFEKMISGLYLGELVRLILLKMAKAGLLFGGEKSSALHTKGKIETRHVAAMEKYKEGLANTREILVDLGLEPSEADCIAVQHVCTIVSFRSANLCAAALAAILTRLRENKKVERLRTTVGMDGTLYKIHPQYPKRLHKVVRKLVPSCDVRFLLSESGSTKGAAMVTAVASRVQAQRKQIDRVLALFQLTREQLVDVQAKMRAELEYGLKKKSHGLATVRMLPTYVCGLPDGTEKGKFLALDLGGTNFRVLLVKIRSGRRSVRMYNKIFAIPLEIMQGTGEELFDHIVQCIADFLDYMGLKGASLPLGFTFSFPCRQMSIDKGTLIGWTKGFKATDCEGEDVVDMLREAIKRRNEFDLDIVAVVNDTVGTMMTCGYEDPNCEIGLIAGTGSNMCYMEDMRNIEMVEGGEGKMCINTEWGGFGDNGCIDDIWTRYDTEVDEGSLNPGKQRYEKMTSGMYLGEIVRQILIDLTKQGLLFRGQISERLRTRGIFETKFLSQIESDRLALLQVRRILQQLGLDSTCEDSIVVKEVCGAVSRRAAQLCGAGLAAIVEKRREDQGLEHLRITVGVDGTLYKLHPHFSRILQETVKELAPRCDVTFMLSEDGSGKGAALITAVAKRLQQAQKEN
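Test system: HK5 enzyme. Quantity: 5 µg/mL HK5 final. Reagent: glucose and ATP substrates. Schedule: 90 min reaction incubation at room temperature, dark. Technique: resazurin-to-resorufin fluorescence via G6PDH and diaphorase coupling, 525/613 nm. Control set: DMSO wells with and without enzyme mix.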
PfGluPho conf: PfG6PD inhibition, single-dose confirmed; shares compounds with PfGluPho inh; recombinant PfGluPho, NADPH-diaphorase-resazurin fluorescence; inhibition, % at 20 µM; 34% of 2,400 active; AID 504753;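 active means inhibition of at least 50% at 20 µM in any single replicate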
Diaph ctr 10uM: diaphorase inhibition or oxidation at 10 uM NADPH | inhibition, % at 20 µM | shares compounds with PfGluPho inh | diaphorase-coupled resazurin reduction, fluorescence, NADPH 10 uM | 39% of 820 active;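 active means average inhibition reaching 50% or more with the compound at 20 µM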;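 further: resorufin red fluorescence formed as diaphorase reduces resazurin using NADPH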
Diaphorase 30uM: inhibits diaphorase or oxidizes, flagging false PfG6PD hits; shares compounds with PfGluPho inh; Diaphorase/resazurin coupled assay, resorufin fluorescence, 30 uM NADPH; inhibition, % at 20 µM; 29% of 820 active; AID 504863;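 active means inhibition averaging 50% or more, tested at 20 µM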
A number is an active result; - = inactive; . = not tested or not shown; ! = a repeat was not active. A selection: hits, their analogues and other compounds. The true share with any hit is near 1.3%.

SMILES	Diaphorase inh	G6PDH counter	PfGluPho inh	HKDC1 inhibitor	PfGluPho conf	others
CC12CCC(=O)N1C(C(=O)Nc1cc(Cl)ccc1N1CCCC1)CS2 (configuration not stated)	.	.	-	-	.
COc1ccc(C(=O)Nc2nnc(S(=O)(=O)N(C)Cc3ccccc3)s2)cc1	.	.	71	-	-
CSCCC(NC(=O)c1ccccc1Br)C(=O)NNC(=O)c1ccco1 (configuration not stated)	.	.	-	-	.
Cc1[nH]c(C)c(S(=O)(=O)NCc2ccc(N(C)C)cc2)c1C(=O)N1CCCC1	.	.	-	-	.
O=C(CSc1nc2cc(Cl)ccc2s1)c1cc2ccccc2o1	-	-	63.6	-	-
CCC(C)[C@H](NC(=O)N1CC(=O)Nc2ccccc21)C(=O)N[C@@H](C(=O)O)c1ccccc1 (some centres not stated)	.	.	-	-	.
CCOC(=O)c1c(C)oc2c1c(C=NCc1ccccn1)c(O)c1ccccc12	63.6	-	67.8	-	-
Cc1ccc(N(O)C(C)(C)C)cc1	.	.	71.9	-	-
COCCN1C=C2C(=O)C(C)(OC(=O)CCc3ccccc3)C(=O)C=C2C=C1c1ccc(C#N)cc1 (configuration not stated)	.	.	62.1	-	-
CCC(C)[C@H](NC(=O)[C@@H]1Cc2ccccc2CN1)C(=O)Nc1ccc2c(c1)OCO2 (some centres not stated)	.	.	-	-	.
O=C(CN1CCN(c2ccccc2)CC1)N1CCc2ccccc21	.	.	-	-	.
Cc1cc2ncn(-c3ncccc3[N+](=O)[O-])c2cc1C	.	.	76	-	-
Cn1cc(SCC(=O)N2CCOCC2)c2ccccc21	-	-	-	-	.
COC(=O)c1ccc(COc2ccccc2/C=N/Nc2cccc(C(=O)O)c2)cc1	-	-	-	-	.
CN(C(=O)c1cccc(NC(=O)Cc2ccc(NC(=O)C3CCCN(S(=O)(=O)c4cccc([N+](=O)[O-])c4)C3)cc2)c1)C1CCC1 (configuration not stated)	.	.	-	-	.
Cc1ccc2c(c1C)OC(=O)CC2c1ccccc1 (configuration not stated)	.	.	-	-	.
CCCCCCn1c(=O)n2n(c1=O)C[C@]1(OC(=O)Nc3c(C)noc3C)CN(S(=O)(=O)c3ccc(C)cc3)C[C@]1(O)C2	.	.	-	.	.
CCOC(=O)c1c(NC(=O)c2ccccc2Cl)sc2c1CCc1ccccc1-2	-	-	72	-	-
Cc1ccc(-n2c(N)c(C(=O)N3CCN(C)CC3)sc2=S)cc1	-	-	78.8	-	70.1	Diaph ctr 10uM=-;Diaphorase 30uM=-
Cc1csc(NC(=O)c2cc3c(s2)CCCCC3)n1	-	-	76.6	-	-
COc1ccc(-c2ccc(SCC(=O)NC3CCCCC3)nn2)cc1OC	.	.	-	-	.
CC(=O)c1ccc(Nc2ccc(-c3ccccc3F)nn2)cc1	-	-	79	-	-
CC(C)c1ccccc1-n1c(SCc2cc(=O)oc3ccc4ccccc4c23)nnc1-c1cccnc1	-	-	61	-	-
Cn1c(CSc2nc3ccccc3n2C)nc2ccccc21	-	-	78	-	-
C/C(Cn1nnc([N+](=O)[O-])n1)=N\NC(=O)c1ccc(Cl)c(Cl)c1	-	-	83.1	-	76.7	Diaph ctr 10uM=-;Diaphorase 30uM=-
SMILES	Diaphorase inh	G6PDH counter	PfGluPho inh	HKDC1 inhibitor	PfGluPho conf	others
CCCc1nc(SCC(=O)Nc2nnc(CC)s2)c2c(=O)n(C)c(=O)n(C)c2n1	.	.	-	-	.
Cn1cc(SCC(=O)N2CCCc3ccccc32)c2ccccc21	-	-	60	-	-
Cc1cc(C(=O)N/N=C/c2ccc(O)c([N+](=O)[O-])c2)n[nH]1	-	-	-	-	.
Cc1ccc2nc(SCc3nnc(-c4cccs4)o3)[nH]c2c1	-	-	84	-	-
S=c1cnc2ccccc2[nH]1	-	-	64	-	-
CCc1cc(C(=O)N2CCN(S(=O)(=O)c3ccccc3F)CC2)sc1C	.	.	-	-	.
Cc1cc(O)c(C(C)C)cc1N=Cc1ccc([N+](=O)[O-])cc1	.	.	90.6	-	62.2	Diaph ctr 10uM=-;Diaphorase 30uM=-
O=C(Nc1ccc(N2CCN(C(=O)c3ccco3)CC2)c(Cl)c1)c1cc2ccccc2o1	-	-	89.8	-	43.2	Diaph ctr 10uM=-;Diaphorase 30uM=-
CC(C)c1ccc(/C=N/n2c(COc3ccccc3)n[nH]c2=S)cc1	.	.	-	-	.
COc1ccc(CNC(=O)CCNS(=O)(=O)c2cc(Br)cnc2N)cc1	.	.	-	-	.
Nc1cc(C(Cl)=C(Cl)Cl)c(S(N)(=O)=O)cc1S(N)(=O)=O	.	.	-	-	.
CC(=O)OC1COC(OC(C)=O)CO1 (configuration not stated)	.	.	-	-	.
Cc1cc(C)nc(Sc2ccc(C=O)cc2[N+](=O)[O-])n1	-	-	-	-	.
C=CC[C@H](CC(=O)N(CCO)Cc1ccccc1)C(=O)N[C@H](COC(=O)[C@@H](CC=C)Cc1ccc(F)cc1)Cc1ccccc1	.	.	-	-	.
CCOC(=O)Cc1csc(SCn2nnc3ccccc3c2=O)n1	-	-	-	-	.
Cc1ccc(-c2ccc(C(=O)NCc3ccc(Cl)cc3)o2)c2ccccc12	-	-	61	-	-
COC(=O)[C@H](CC(C)C)N1Cc2cc(OC)cc(OC)c2-c2ccccc2S1(=O)=O	.	.	64.5	-	-
N#CC1=C2SCN(Cc3ccccc3)CN2C(=O)CC1c1cccs1 (configuration not stated)	-	-	70.9	-	-
CCOc1cc(C2CC(=O)N3CN(C4CCCCC4)CSC3=C2C#N)ccc1O (configuration not stated)	57.9	-	76.2	-	-
O=S(=O)(Nc1ccccc1)C1CCCCC1	.	.	-	-	.
CC(CCC(=O)NN)C1CCC2C3CCC4CC(O)CCC4(C)C3CCC12C (configuration not stated)	.	.	-	-	.
Oc1c(Br)cc(/C=N/Nc2nncc3ccccc23)cc1Br	.	.	62.7	-	-
Cc1ccc(/C=C/C(=O)OCC(=O)NCc2cccs2)o1	.	.	61.0	-	-
COC(=O)c1ccc(CCc2cc(O)ccc2O)cc1	.	.	-	-	-
COc1cnn(-c2ccccc2)c(=O)c1SCc1ccc(Cl)cc1Cl	-	-	65.9	-	-
SMILES	Diaphorase inh	G6PDH counter	PfGluPho inh	HKDC1 inhibitor	PfGluPho conf	others
CCOC(=O)CSc1nc2nc(Cl)c(Cl)nc2[nH]1	.	.	81.0	.	-
Cc1ccc(NC(=O)C2C(=O)N(CCO)C3(C)CC2c2ccccc2O3)cc1 (configuration not stated)	-	-	65	-	-
Cc1cc(C)c(C)c(S(=O)(=O)Nc2ccc3cn[nH]c3c2)c1C	.	.	91.6	-	-
CC1(C(=O)NC(=S)NNC(=O)c2ccncc2)CCCCC1	-	-	-	-	.
COCCNC(=O)COc1coc(CN2CCN(Cc3ccccc3)CC2)cc1=O	.	.	-	-	.
CC(C)c1ccc(NC2=CC(=O)CC(C)(C)C2)cc1	.	.	-	-	.
COc1cnn(-c2ccccc2)c(=O)c1OC	.	.	-	-	.
S=C(Nc1ccccn1)c1ccccn1	-	-	66.8	-	-
COC1(OC)C=CC(=O)C=C1NC(=O)c1ccccc1OC(C)=O	.	.	63	-	64	Diaph ctr 10uM=-;Diaphorase 30uM=-
CC(C)C(=O)N1CCN(c2ccc([N+](=O)[O-])c(NC(C)c3ccccc3)c2)CC1 (configuration not stated)	-	-	80.9	-	-
C[C@H]1[C@H](NC(=O)C(=NOC(C)(C)C(=O)O)c2csc(N)n2)C(=O)N1S(=O)(=O)O	.	.	-	-	.
CC(=O)OCCNc1cc(N2CCN(C)CC2)c2noc3c2c1C(=O)c1ccccc1-3	-	-	85	-	-
